In ChEMBL document CHEMBL1795306, “Acyl derivatives of p-aminosulfonamides and dapsone as new inhibitors of the arginine methyltransferase hPRMT1” (Bioorg Med Chem, 2011):
Active and inactive are the calls of the source. The rule behind the calls is not given here.

Key:
[1] = Growth inhibition of human MCF7a cells by MTS assay; format: functional
[2] = biological target: T1, Histone-lysine N-methyltransferase SETD7 (Homo sapiens) (UniProt Q8WTS6); assay: Inhibition of methyl transferase activity of SET7/9 at 50 uM using biotinylated histone H3(1-21) substrate by In-vitro time resolved fluorescence immunosorbent methyltransferase assay
T1 sequence (whole entry): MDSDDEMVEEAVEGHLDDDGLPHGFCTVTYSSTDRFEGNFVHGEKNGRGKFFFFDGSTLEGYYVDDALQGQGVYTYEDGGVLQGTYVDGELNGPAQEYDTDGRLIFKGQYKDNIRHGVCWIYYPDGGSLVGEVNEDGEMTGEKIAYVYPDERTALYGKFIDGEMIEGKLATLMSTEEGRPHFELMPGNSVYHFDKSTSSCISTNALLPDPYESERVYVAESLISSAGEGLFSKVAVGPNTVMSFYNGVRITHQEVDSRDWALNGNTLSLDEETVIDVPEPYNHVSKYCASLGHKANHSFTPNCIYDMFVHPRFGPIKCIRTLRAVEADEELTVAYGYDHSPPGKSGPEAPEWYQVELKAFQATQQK
Summary of the method: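 Biotinylated human histone H3 peptide (aa 1-21, 20 pmol/well) bound to streptavidin plates. Recombinant human GST-Set7/9 preincubated with inhibitor (DMSO) 10 min at 30 °C, then transferred to wells; reaction started with SAM. Methylation detected with rabbit anti-methyl H3K4 antibody and europium-labelled anti-rabbit IgG, read by time-resolved fluorescence (340/615 nm) after enhancement solution.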

LNCaP [3] = assay: Inhibition of androgen dependent transcription in human LNCAP cells assessed as blockade of R1881-induced transcription at 25 uM by androgen derived MMTV-luciferase reporter gene assay; format: functional, cell-based
Summary of the method: (§1)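 LNCaP cells (2×10^5) grown in RPMI1640/10% FCS, switched to phenol-red-free RPMI1640 with 10% double-stripped FCS, transfected with 500 ng MMTV-Luc (androgen-driven) or TK-Luc (androgen-independent) reporter per well. Six hours later inhibitor or DMSO added, then overnight with or without 10^-10 M R1881; luciferase read. Three experiments in duplicate, mean + SD (n = 6).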

[4] = biological target: T2, Protein arginine N-methyltransferase 1 (Homo sapiens, UniProt Q99873); assay: Inhibition of human recombinant PRMT1-mediated arginine methylation at 10 uM using nonhistone protein Npl3 substrate by ELISA
Target sequence in this assay (Q99873 whole entry, looked up): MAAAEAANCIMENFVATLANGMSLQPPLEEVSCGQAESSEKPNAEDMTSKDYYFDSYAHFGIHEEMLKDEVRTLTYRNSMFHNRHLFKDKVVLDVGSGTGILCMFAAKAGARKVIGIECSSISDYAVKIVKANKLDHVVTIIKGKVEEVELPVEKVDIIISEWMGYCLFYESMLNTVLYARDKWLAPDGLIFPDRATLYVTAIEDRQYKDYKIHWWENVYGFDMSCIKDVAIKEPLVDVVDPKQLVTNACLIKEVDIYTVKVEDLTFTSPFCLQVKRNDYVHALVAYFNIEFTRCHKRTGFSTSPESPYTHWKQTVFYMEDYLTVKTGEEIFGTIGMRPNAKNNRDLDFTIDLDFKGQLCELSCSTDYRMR

[5] = biological target: T2, Protein arginine N-methyltransferase 1; assay: Inhibition of human recombinant PRMT1-mediated arginine methylation at 50 uM using nonhistone protein Npl3 substrate by ELISA
Target sequence in this assay (Q99873 whole entry, looked up): as above

[6] = biological target: T3, Histone-arginine methyltransferase CARM1 (Mus musculus) (UniProt Q9WVG6); assay: Inhibition of mouse FLAG-tagged CARM1-mediated arginine methylation using histone H3(1-31) and [14C]-SAM at 0.01 to 2 mM
T3 sequence (whole entry): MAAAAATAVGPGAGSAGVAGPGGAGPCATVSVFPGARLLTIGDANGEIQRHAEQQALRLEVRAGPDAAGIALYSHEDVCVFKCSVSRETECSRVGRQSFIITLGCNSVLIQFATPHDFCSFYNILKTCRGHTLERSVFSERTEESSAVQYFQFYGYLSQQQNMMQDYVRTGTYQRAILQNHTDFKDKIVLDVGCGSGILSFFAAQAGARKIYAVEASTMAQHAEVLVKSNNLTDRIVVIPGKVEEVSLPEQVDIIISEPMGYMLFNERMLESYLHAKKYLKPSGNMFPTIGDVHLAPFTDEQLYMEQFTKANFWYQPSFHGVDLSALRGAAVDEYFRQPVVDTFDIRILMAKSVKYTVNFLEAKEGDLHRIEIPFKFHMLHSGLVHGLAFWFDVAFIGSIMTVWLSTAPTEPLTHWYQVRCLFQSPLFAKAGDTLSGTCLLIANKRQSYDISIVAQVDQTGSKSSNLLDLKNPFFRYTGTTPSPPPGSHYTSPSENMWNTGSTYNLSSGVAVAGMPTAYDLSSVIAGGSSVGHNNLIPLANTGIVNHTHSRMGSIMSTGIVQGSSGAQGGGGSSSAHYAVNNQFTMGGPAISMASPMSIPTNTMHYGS
Summary of the method: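 Flag-CARM1 (mouse, baculovirus-expressed, 250 nM) with 20 μM recombinant histone H3 and 10 μg/mL BSA in 50 mM Tris-HCl, 0.2 M NaCl, 0.5 mM DTT, pH 8.0, preincubated with inhibitor (0.01–2 mM) 30 min at room temperature, centrifuged; started with 10 μM ¹⁴C-SAM, 15 min at 25 °C. SDS-PAGE, phosphorimager quantitation of H3 radioactivity.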

[7] = biological target: T2, Protein arginine N-methyltransferase 1; assay: Inhibition of human recombinant PRMT1-mediated arginine methylation using nonhistone protein Npl3 substrate by ELISA
Target sequence in this assay (Q99873 whole entry): as the sequence (Q99873 whole entry, looked up) above

LNCaP [8] = assay: Inhibition of androgen dependent GREB1 gene transcription in human LNCAP cells by RT-PCR preincubated for 10 mins before 1 nM synthetic androgen R1881 addition; format: functional, cell-based
Summary of the method: (§2)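 LNCaP cells washed with PBS, starved 24 h in phenol-red-free RPMI1640 with 0.5% double-stripped FCS, then treated with inhibitor or DMSO vehicle; 10 min later stimulated overnight with or without 10⁻⁹ M R1881. DNase I-treated Trizol RNA reverse transcribed; target mRNA quantified by SYBR green I quantitative PCR with ROX passive reference.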

LNCaP [9] = assay: Growth inhibition of human LNCAP cells by MTS assay; format: functional
LNCaP [10] = assay: Inhibition of thymidine kinase promoter dependent transcription in human LNCAP cells at 10 uM by androgen-nondependent thymidine kinase-luciferase reporter gene assay; format: functional, cell-based; summary of the method: as §1
LNCaP [11] = assay: Inhibition of androgen dependent NKX3.1 gene transcription in human LNCAP cells by RT-PCR preincubated for 10 mins before 1 nM synthetic androgen R1881 addition; format: functional, cell-based; summary of the method: as §2
LNCaP [12] = assay: Inhibition of androgen dependent transcription in human LNCAP cells assessed as blockade of R1881-induced transcription at 1 to 25 uM by androgen derived MMTV-luciferase reporter gene assay; format: functional, cell-based; summary of the method: as §1
LNCaP [13] = assay: Inhibition of androgen dependent MAF gene transcription in human LNCAP cells by RT-PCR preincubated for 10 mins before 1 nM synthetic androgen R1881 addition; format: functional, cell-based; summary of the method: as §2
LNCaP [14] = assay: Inhibition of androgen dependent MAK gene transcription in human LNCAP cells by RT-PCR preincubated for 10 mins before 1 nM synthetic androgen R1881 addition; format: functional, cell-based; summary of the method: as §2
LNCaP [15] = assay: Inhibition of thymidine kinase promoter dependent transcription in human LNCAP cells at 1 uM by androgen-nondependent thymidine kinase-luciferase reporter gene assay; format: functional, cell-based; summary of the method: as §1
LNCaP [16] = assay: Inhibition of androgen-independent GAPDH gene transcription in human LNCAP cells by RT-PCR preincubated for 10 mins before 1 nM synthetic androgen R1881 addition; format: functional, cell-based; summary of the method: as §2
LNCaP [17] = assay: Inhibition of androgen dependent IGF1-R gene transcription in human LNCAP cells by RT-PCR preincubated for 10 mins before 1 nM synthetic androgen R1881 addition; format: functional, cell-based; summary of the method: as §2
LNCaP [18] = assay: Inhibition of androgen dependent […] gene transcription in human LNCAP cells by RT-PCR preincubated for 10 mins before 1 nM synthetic androgen R1881 addition; format: functional, cell-based; summary of the method: as §2
LNCaP [19] = assay: Inhibition of androgen dependent PER1 gene transcription in human LNCAP cells by RT-PCR preincubated for 10 mins before 1 nM synthetic androgen R1881 addition; format: functional, cell-based; summary of the method: as §2
LNCaP [20] = assay: Inhibition of androgen dependent CXCR4 gene transcription in human LNCAP cells by RT-PCR preincubated for 10 mins before 1 nM synthetic androgen R1881 addition; format: functional, cell-based; summary of the method: as §2
LNCaP [21] = assay: Inhibition of androgen dependent TMPRSS2 gene transcription in human LNCAP cells by RT-PCR preincubated for 10 mins before 1 nM synthetic androgen R1881 addition; format: functional, cell-based; summary of the method: as §2
LNCaP [22] = assay: Inhibition of androgen dependent ELK4 gene transcription in human LNCAP cells by RT-PCR preincubated for 10 mins before 1 nM synthetic androgen R1881 addition; format: functional, cell-based; summary of the method: as §2
LNCaP [23] = assay: Inhibition of androgen dependent FKBP5 gene transcription in human LNCAP cells by RT-PCR preincubated for 10 mins before 1 nM synthetic androgen R1881 addition; format: functional, cell-based; summary of the method: as §2

Structure (SMILES)	inhibition [4] [%]	inhibition [5] [%]	further results
O=C(Nc1ccc(S(=O)(=O)NCCc2ccccc2)cc1)c1ccc(Cl)c(Cl)c1			GI50 [1]: 52.2 µM; inhibition [2]: 37%; inhibition (LNCaP [3]): Active
O=C(Cc1ccccc1)Nc1ccc(S(=O)(=O)c2ccc(NC(=O)Cc3ccccc3)cc2)cc1			inhibition [2]: 31%
CC(NC(=O)c1ccc(N)cc1)c1ccccc1 (configuration not stated)		34	
O=S(=O)(NCCc1ccccc1)c1ccc(NS(=O)(=O)c2ccc(Cl)cc2)cc1			inhibition [6]: inactive; IC50 [7]: 5 µM; inhibition [2]: 58%
O=C(Cc1ccccc1)Nc1ccc(S(=O)(=O)NCCc2ccccc2)cc1	< 5	10	
Nc1ccc(S(=O)(=O)c2ccc(NC(=O)Cc3ccccc3)cc2)cc1	35.3	41.2	inhibition [2]: < 5%
O=C(Nc1ccc(S(=O)(=O)NCCc2ccccc2)cc1)c1ccccc1	15	20	
CCC(=O)Nc1ccc(S(=O)(=O)c2ccc(NC(=O)CC)cc2)cc1		< 5	
O=C(CCl)Nc1ccc(S(=O)(=O)c2ccc(NC(=O)CCl)cc2)cc1			inhibition (LNCaP [8]): Active; GI50 (LNCaP [9]): 4.49 µM; inhibition (LNCaP [10]): inactive; inhibition [6]: inactive; inhibition (LNCaP [11]): Active; inhibition (LNCaP [12]): Active; inhibition (LNCaP [13]): Active; inhibition (LNCaP [14]): Active; inhibition (LNCaP [15]): inactive; inhibition (LNCaP [16]): inactive; inhibition (LNCaP [17]): Active; IC50 [7]: 1.5 µM; inhibition (LNCaP [18]): Active; GI50 [1]: 1.97 µM; inhibition (LNCaP [19]): Active; inhibition (LNCaP [20]): Active; inhibition (LNCaP [21]): Active; inhibition [2]: < 5%; inhibition (LNCaP [22]): Active; inhibition (LNCaP [23]): Active
Nc1ccc(S(=O)(=O)NCc2ccccc2)cc1	22	28	
CCCC(=O)Nc1ccc(S(=O)(=O)c2ccc(NC(=O)CCC)cc2)cc1	14.7	44.1	
O=C(Nc1ccc(S(=O)(=O)NCCc2ccccc2)cc1)c1ccc(Br)cc1	23	41	
O=C(Nc1ccc(S(=O)(=O)NCCc2ccccc2)cc1)c1ccc(-c2ccccc2)cc1	39	42	
Nc1ccc(C(=O)NCc2ccccc2)cc1		47	
Nc1ccc(S(=O)(=O)NCc2ccccn2)cc1			IC50 [7]: 70.7 µM; inhibition [2]: 14%

Further lines, with some results ahead:

inhibition [4] [%]	inhibition [5] [%]	Structure (SMILES)	further results
< 5	13.6	Nc1ccc(S(=O)(=O)c2ccc(NC(=O)NCc3ccccc3)cc2)cc1	
28	40	CC(NS(=O)(=O)c1ccc(N)cc1)c1ccccc1 (configuration not stated)	
40	40	Nc1ccc(C(=O)Nc2ccc(S(=O)(=O)NCCc3ccccc3)cc2)cc1	
	< 5	Nc1ccc(S(=O)(=O)NCc2ccc(Cl)cc2)cc1	
	< 5	Nc1ccc(S(=O)(=O)NCCc2ccc(Cl)cc2)cc1	
12	19	COc1ccc(CNS(=O)(=O)c2ccc(N)cc2)cc1	
30	37	Nc1ccc(S(=O)(=O)NCCc2ccc(O)cc2)cc1	
	< 5	O=S(=O)(NCCc1ccccc1)c1ccc(Cl)cc1	
23.5	70.6	CCC(=O)Nc1ccc(S(=O)(=O)c2ccc(N)cc2)cc1	
